Laboratory results published in ChEMBL document CHEMBL4613298, “GPBAR1 Activation by C6-Substituted Hyodeoxycholane Analogues Protect against Colitis” (ACS Med Chem Lett, 2020).
The source made the active and inactive calls. The rule behind the calls is not given here.

Legend:
Homo sapiens = species on record: Homo sapiens; assay: Selectivity index, ratio of transactivation of human GPBAR1 receptor expressed in HEK293T cells assessed as maximum receptor activation at 10 uM to transactivation of human FXR (unknown origin) expressed in HepG2 cells co-expressing pSG5RXR/pGL4.70 assessed as maximum receptor activation at 10 uM; type: cell-based
In short: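 Ratio of percent activity at GPBAR1 (HEK-293T, CRE-luciferase, 10 μM, vs TLCA 10 μM) to percent activity at FXR (HepG2, IR1-luciferase, 10 μM, vs CDCA 10 μM). Both taken from the same triplicate experiment.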

[1] = molecular target: T1, G-protein coupled bile acid receptor 1 (Homo sapiens) (UniProt Q8TDU6); assay: Transactivation of human GPBAR1 receptor expressed in HEK293T cells assessed as maximum receptor activation at 10 uM after 18 hrs by cAMP response element driven renilla-luciferase dual reporter gene assay relative to TLCA; type: functional, cell-based; settings: HEK-293T
T1 sequence (whole entry): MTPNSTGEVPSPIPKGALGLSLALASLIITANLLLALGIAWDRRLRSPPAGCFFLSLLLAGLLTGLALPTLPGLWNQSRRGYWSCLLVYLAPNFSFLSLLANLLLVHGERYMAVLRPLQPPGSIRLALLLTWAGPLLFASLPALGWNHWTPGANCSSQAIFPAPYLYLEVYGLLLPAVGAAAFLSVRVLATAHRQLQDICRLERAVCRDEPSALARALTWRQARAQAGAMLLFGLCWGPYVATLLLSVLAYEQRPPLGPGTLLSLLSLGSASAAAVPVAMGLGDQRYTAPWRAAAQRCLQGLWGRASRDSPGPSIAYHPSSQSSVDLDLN
In short: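 HEK-293T cells transfected with GPBAR1 and a CRE-driven luciferase reporter, exposed to compound at 10 μM. Efficacy is maximal CRE transactivation as percent of that caused by TLCA (10 μM). One experiment, triplicate.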

[2] = molecular target: T2, Bile acid receptor (Homo sapiens) (UniProt Q96RI1); assay: Transactivation of FXR (unknown origin) expressed in HepG2 cells co-expressing pSG5RXR/pGL4.70 assessed as maximum receptor activation at 10 uM after 18 hrs by IR1 driven dual renilla-luciferase reporter gene assay relative to relative to CDCA; type: cell-based
T2 sequence (whole entry): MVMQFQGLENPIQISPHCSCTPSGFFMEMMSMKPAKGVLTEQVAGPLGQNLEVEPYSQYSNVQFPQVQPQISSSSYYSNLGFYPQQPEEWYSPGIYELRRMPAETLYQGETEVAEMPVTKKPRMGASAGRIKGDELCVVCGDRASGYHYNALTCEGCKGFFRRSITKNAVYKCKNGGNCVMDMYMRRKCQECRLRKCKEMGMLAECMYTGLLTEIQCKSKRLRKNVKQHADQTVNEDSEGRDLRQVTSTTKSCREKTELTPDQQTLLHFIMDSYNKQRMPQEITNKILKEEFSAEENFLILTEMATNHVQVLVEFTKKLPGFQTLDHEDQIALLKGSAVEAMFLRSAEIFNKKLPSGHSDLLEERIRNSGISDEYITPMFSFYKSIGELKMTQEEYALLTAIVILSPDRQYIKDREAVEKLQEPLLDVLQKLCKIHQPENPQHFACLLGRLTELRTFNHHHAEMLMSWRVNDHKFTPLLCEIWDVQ
In short: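 FXR reporter assay in HepG2 cells transfected with FXR and an IR1-driven luciferase reporter, compound at 10 μM. Efficacy is maximal IR1 transactivation relative to CDCA (10 μM). One experiment, triplicate.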

[3] = Aqueous solubility of compound in pH 7.4 PBS/MeOH at 10 mM after 24 hrs by LC-MS analysis; type: physicochemical; settings: buffer, pH 7.4, 24 h, 10000 µM
[4] = molecular target: T1, G-protein coupled bile acid receptor 1 (Homo sapiens); assay: Agonist activity at GPBAR1 receptor in human THP1 cells assessed as reduction in LPS-induced IL-6 expression at 10 uM after 18 hrs by RT-PCR analysis; type: cell-based; settings: THP-1
In short: (§1)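 THP1 monocytic/macrophage cells primed with LPS, then coincubated with or without test agent at 10 μM; expression of cytokine genes (IL-1β, IL-6, TNF-α, IL-10) measured.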

[5] = molecular target: T1, G-protein coupled bile acid receptor 1 (Homo sapiens); assay: Agonist activity at GPBAR1 receptor in human THP1 cells assessed as reduction in LPS-induced IL-1beta expression at 10 uM after 18 hrs by RT-PCR analysis; type: cell-based; settings: THP-1; in short: as §1
[6] = molecular target: T1, G-protein coupled bile acid receptor 1 (Homo sapiens); assay: Agonist activity at GPBAR1 receptor in human THP1 cells assessed as reduction in LPS-induced TNFalpha expression at 10 uM after 18 hrs by RT-PCR analysis; type: cell-based; settings: THP-1; in short: as §1
[7] = molecular target: T1, G-protein coupled bile acid receptor 1 (Homo sapiens); assay: Transactivation of human GPBAR1 receptor expressed in HEK293T cells at 10 to 50 uM after 18 hrs by cAMP response element driven renilla-luciferase dual reporter gene assay; type: functional, cell-based; settings: HEK-293T
[8] = molecular target: T2, Bile acid receptor (Homo sapiens); assay: Agonist activity at GST-tagged FXR-LBD (unknown origin) assessed as biotinylated SRC-1 recruitment at 10 uM after 30 mins by Alpha Screen assay
[9] = molecular target: T3, G-protein coupled bile acid receptor 1 (Homo sapiens, UniProt Q8TDU6); assay: Agonist activity at human GPBAR1 receptor expressed in HEK293T cells after 18 hrs by cAMP response element driven renilla-luciferase dual reporter gene assay; type: functional, cell-based, HEK-293T
T3 sequence (Q8TDU6 whole entry): T1 sequence (whole entry)
In short: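 GPBAR1 transactivation in transfected HEK-293T cells carrying a CRE-luciferase reporter; potency expressed as EC50. Data from one experiment run in triplicate.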

Structure (SMILES) | Selectivity Index (Homo sapiens) | max activation [1] [%] | max activation [2] [%] | solubility [3] | Activity [4] | Activity [5] | Activity [6] | Activity [7] | Activity [8] | EC50 [9] [nM]
C[C@H](CC#N)[C@H]1CC[C@H]2[C@@H]3C[C@](O)(Cc4ccccc4)[C@@H]4C[C@H](O)CC[C@]4(C)[C@H]3CC[C@]12C | 1.88 | 8.3 | 4.4 |  |  |  |  |  |  | 
C[C@H](CC#N)[C@H]1CC[C@H]2[C@@H]3C[C@](C)(O)[C@@H]4C[C@H](O)CC[C@]4(C)[C@H]3CC[C@]12C | 14.9 | 95.4 | 6.4 | Soluble | Active | Active | Active |  |  | 
C[C@H](CC#N)[C@H]1CC[C@H]2[C@@H]3C[C@@](C)(O)[C@@H]4C[C@H](O)CC[C@]4(C)[C@H]3CC[C@]12C | 15.1 | 83.4 | 5.5 | Soluble | Active | Active |  |  |  | 
C=CCCC[C@]1(O)C[C@H]2[C@@H]3CC[C@H]([C@H](C)CC#N)[C@@]3(C)CC[C@@H]2[C@@]2(C)CC[C@@H](O)C[C@@H]12 | 56.3 | 90.1 | 1.6 | Soluble | Active | Active |  |  |  | 
C=C[C@]1(O)C[C@@H]2[C@H](CC[C@]3(C)[C@@H]([C@H](C)CC#N)CC[C@@H]23)[C@@]2(C)CC[C@@H](O)C[C@H]21 | 28.4 | 62.5 | 2.2 |  |  |  |  |  |  | 
CC[C@@]1(O)C[C@@H]2[C@H](CC[C@]3(C)[C@@H]([C@H](C)CC#N)CC[C@@H]23)[C@@]2(C)CC[C@@H](O)C[C@H]12 |  |  |  |  |  |  |  | inactive | inactive | 
C[C@H](CC#N)[C@H]1CC[C@H]2[C@@H]3C[C@H](O)[C@@H]4C[C@H](O)CC[C@]4(C)[C@H]3CC[C@]12C | 33.9 | 119 | 3.5 |  |  |  |  |  |  | 2650
C[C@H](CC#N)[C@H]1CC[C@H]2[C@@H]3C[C@@](C)(O)[C@H]4C[C@H](O)CC[C@]4(C)[C@H]3CC[C@]12C |  |  |  |  |  |  |  | inactive | inactive | 
CCC[C@]1(O)C[C@H]2[C@@H]3CC[C@H]([C@H](C)CC#N)[C@@]3(C)CC[C@@H]2[C@@]2(C)CC[C@@H](O)C[C@@H]12 | 21.6 | 67.1 | 3.1 |  |  |  |  |  |  | 
CCC[C@@]1(O)C[C@@H]2[C@H](CC[C@]3(C)[C@@H]([C@H](C)CC#N)CC[C@@H]23)[C@@]2(C)CC[C@@H](O)C[C@H]12 |  |  |  |  |  |  |  | inactive | inactive | 
CC[C@@]1(O)C[C@H]2[C@@H]3CC[C@H]([C@H](C)CC#N)[C@@]3(C)CC[C@@H]2[C@@]2(C)CC[C@@H](O)C[C@@H]12 | 9.9 | 65.9 | 6.6 | Soluble | Active | Active | Active |  |  | 
C[C@H](CC#N)[C@H]1CC[C@H]2[C@@H]3C[C@@](O)(c4ccccc4)[C@@H]4C[C@H](O)CC[C@]4(C)[C@H]3CC[C@]12C | 2.13 | 38.8 | 18.2 |  |  |  |  |  |  | 
CC(C)[C@]1(O)C[C@@H]2[C@H](CC[C@]3(C)[C@@H]([C@H](C)CC#N)CC[C@@H]23)[C@@]2(C)CC[C@@H](O)C[C@H]21 | 5.16 | 22.2 | 4.3 |  |  |  |  |  |  | 
C=CC[C@@]1(O)C[C@H]2[C@@H]3CC[C@H]([C@H](C)CC#N)[C@@]3(C)CC[C@@H]2[C@@]2(C)CC[C@@H](O)C[C@@H]12 | 15.2 | 62.5 | 4.1 |  |  |  |  |  |  | 100
C=CC[C@@]1(O)C[C@@H]2[C@H](CC[C@]3(C)[C@@H]([C@H](C)CC#N)CC[C@@H]23)[C@@]2(C)CC[C@@H](O)C[C@H]12 |  |  |  |  |  |  |  | inactive | inactive | 
